# Bioassay records from PubChem BioAssay.
# Tn7 DDE FP: disrupts Tn7 cyclic peptide binding to fibrin D-Dimer-E complex; P02675; FP displacement of FITC-Tn7 peptide from fibrin DD(E); 0% = median of compound wells per plate; inhibition, % at 8.3 µM; 0.13% of 370,000 active;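 active = inhibition above the mean of compounds falling within the control limits plus 3 SD of them, cut at about 14% in these data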;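 note: 0% = plate median of compound wells and 100% = 10 µM Aha-Tn7 peptide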
# Target sequence (P02675 whole entry, looked up): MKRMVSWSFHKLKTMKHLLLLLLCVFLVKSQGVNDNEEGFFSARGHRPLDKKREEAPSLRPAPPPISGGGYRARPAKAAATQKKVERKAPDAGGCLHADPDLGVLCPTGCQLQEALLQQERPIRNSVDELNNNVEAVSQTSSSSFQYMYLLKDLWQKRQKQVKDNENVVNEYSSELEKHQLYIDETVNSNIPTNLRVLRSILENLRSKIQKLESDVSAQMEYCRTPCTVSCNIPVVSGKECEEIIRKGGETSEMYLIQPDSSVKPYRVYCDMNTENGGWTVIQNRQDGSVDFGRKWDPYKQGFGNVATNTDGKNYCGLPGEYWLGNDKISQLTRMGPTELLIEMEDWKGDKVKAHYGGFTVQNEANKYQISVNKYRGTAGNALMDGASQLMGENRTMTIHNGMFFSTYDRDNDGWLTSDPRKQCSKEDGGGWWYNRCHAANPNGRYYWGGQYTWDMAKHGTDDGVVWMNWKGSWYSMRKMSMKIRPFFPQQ
#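 Assay system: human fibrin DD(E) protein / Input: 2 µM fibrin DD(E) / Benchmarks: high control of 10 µM Aha-Tn7 peptide / Measured by: fluorescence polarization of the labelled Tn7 tracer / Medium: Tris buffer with calcium and detergent, pH 7.8 / Timing: 10 min compound pre-incubation, 3 h probe incubation at room temperature / Repeats: one replicate per compound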
# DDE Tn6 FP inh: inhibitors of Tn6 peptide binding to human fibrin DD(E); inhibition, % at 8.3 µM; 0.21% of 370,000 active; Fibrin DD(E) TRITC-Tn6 fluorescence polarization displacement; AID 720509;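 active = inhibition above a per-campaign cutoff: mean of compounds within control limits plus 3 SD, cut at about 15% in these data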;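 note: 0% = median of all compound wells on the plate and 100% = blocking peptide control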
# ADAM10 inh: ADAM10 inhibition, QFRET primary screen; O14672; recombinant ADAM10, EDANS/DABCYL FRET peptide cleavage, 3 h; inhibition, % at 7 µM; 0.62% of 370,000 active;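 active = inhibition above a per-campaign cutoff equal to the mean of compounds falling between control-based bounds plus 3 SD, cut at about 20% in these data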;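 note: 0% = DMSO wells while the 100% control is not disclosed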
# ADAM17 inh: inhibits human ADAM17. P78536. recombinant ADAM17, EDANS/DABCYL FRET peptide cleavage. inhibition, % at 6.95 µM. 0.83% of 370,000 active. AID 720648;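 active = inhibition above the mean of compounds lying between control limits plus 3 SD, set per campaign, cut at about 8.5% in these data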;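 note: 0% = DMSO-only wells as the low control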
# PLCb3 inh: blocks human PLC-beta3 enzyme activity; AID 720704; 0.18% of 370,000 active; inhibition, % at 12.2 µM; Purified PLC-beta3, fluorogenic substrate, fluorescence; in the data active = inhibition above about 11%;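 note: 0% = median of compound wells on plate and 100% = full blocker control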
# PLC-gamma1 inh: blocks human PLC-gamma1 enzyme activity; purified PLC-gamma1, fluorogenic substrate, fluorescence; 0.84% of 370,000 active; AID 720700; inhibition, % at 12.2 µM
# PLCg1 ctr: inhibits human PLC-gamma1 in PLC-beta3 counter-screen. shares compounds with PLC-gamma1 inh. purified PLC-gamma1, fluorogenic substrate, fluorescence. inhibition, % at 12.3 µM. 3.1% of 3,300 active. AID 743258
# PLCb3 confirm: human PLC-beta3 inhibition, confirmation; shares compounds with PLC-gamma1 inh; purified PLC-beta3, fluorogenic substrate fluorescence; inhibition, % at 12.3 µM; 1% of 3,300 active; in the data active = inhibition above about 11%
# Active calls of the source: *; x = no result shown. Hits are enriched below; roughly 2.3% of the tested compounds scored in any of these assays. Cut-off read from the data, not from the text of the source, unless noted: active = inhibition above about 9.5%; inactive = the rest.
SMILES,Tn7 DDE FP,DDE Tn6 FP inh,ADAM10 inh,ADAM17 inh,PLCb3 inh,PLC-gamma1 inh,PLCg1 ctr,PLCb3 confirm
COc1cc(/C=N\Nc2nncn2N)ccc1OC(C)=O,-6.6,-0.7,-0.5,2.3,1.4,14.2*,-0.3,-4.2
CCCC1CCC2(CCCN2CCOC(=O)Nc2ccc(F)cc2)CC1 (centres undefined),5.9,11.9,-2.6,-3.6,-0.8,0.6,x,x
Cc1onc(-c2c(Cl)cccc2Cl)c1C(=O)NC1C(=O)N2C1SC(C)(C)C2C(=O)O (centres undefined),0.2,0.2,12.3,-0.2,0.5,5.0,x,x
C[C@H]1[C@@H](N(C)CC2CCCCC2)CC[C@@]23CCCN2C(=O)CCC[C@@H]13,-0.9,0.6,-4.2,-4.3,-0.2,-2.4,x,x
CCCCOCCCNC(=O)c1ccc(OCC)cc1,-4.6,1.1,4.8,1.2,1.7,10.1*,-4.2,-1.7
O=C(Cc1cccc(C(F)(F)F)c1)NCc1cccc(Cl)c1,6.7,5.1,8.4,2.5,4.5,1.0,x,x
Cc1cc(C)n(CCOc2nonc2N)n1,-6.3,0.4,-3.4,1.0,11.8*,11.2*,-3.0,0.2
COc1ccc2c(OC)cc(=O)n(C)c2c1,-3.0,-5.6,1.1,-1.0,2.6,12.8*,-7.0,-5.4
Clc1cccc2sc(N3CCCCC3)nc12,7.2,3.9,-5.1,-1.6,0.8,1.2,x,x
CCCC1CCC2(CC1)CCC2OC(=O)Nc1cccc(C(F)(F)F)c1 (centres undefined),4.0,1.5,-8.6,-1.4,1.0,2.6,x,x
CCOC(=O)c1ccc(NC(=O)N2CCN(S(C)(=O)=O)CC2)cc1,-0.1,-8.2,3.4,0.1,4.4,12.1*,-7.4,-3.4
O=C(O)CC(NC(=O)C12CC3CC(CC(C3)C1)C2)c1cc([N+](=O)[O-])ccc1Cl (centres undefined),-6.2,6.6,7.3,1.3,6.1,13.1*,-5.0,-3.9
CC(c1ccccc1)n1cc(C(=O)N2CCCN(Cc3ccccc3)CC2)nn1 (centres undefined),-6.0,-3.8,6.8,1.1,0.9,4.8,x,x
CC(C)C(OC(=O)c1cc2c(s1)CCCCC2)C(=O)NC(N)=O (centres undefined),-4.9,-11.5,8.4,-1.1,2.9,18.4*,-3.6,-3.1
CCn1c(SCc2c(F)cccc2F)nc2sc3c(c2c1=O)CCCC3,0.9,-2.3,-3.0,-0.4,2.7,0.2,x,x
COc1ccc(/C=N/NS(=O)(=O)c2ccc(C)cc2)cc1OC(=O)c1ccccc1,-4.2,6.6,5.4,3.4,-0.9,10.9*,-3.3,-0.7
O=C1[C@H]2C[C@@]3(n4ccc5ccccc54)c4ccccc4N(S(=O)(=O)c4ccccc4)[C@H]3N2C(=O)CN1Cc1ccccc1,-5.8,0.7,16.9,6.1,-2.5,-3.6,x,x
CC1=[N+]([O-])C(C)(C)CC(C)(C)c2ccccc21,2.5,-0.4,11.1,1.6,11.7*,3.2,-4.8,-5.3
COc1ccc(C(=O)OCCCN(C)C2CN(Cc3cn(Cc4ccccc4Cl)nn3)S(=O)(=O)C2)cc1OC (centres undefined),1.9,-7.7,-4.8,-5.9,-1.5,-1.2,x,x
COc1ccc(C2SCC(=O)N2CCCN(C)C)cc1 (centres undefined),1.1,2.0,5.5,5.0,13.2*,8.2,-5.3,0.0
Cc1ccc(/C=N\NC(=O)Cn2c(C)nc3ccccc32)o1,7.0,-0.5,8.0,1.3,4.4,9.8*,-5.2,0.5
Cc1ccc(-c2nc(N)n(C(=O)c3cccnc3)n2)cc1,-2.8,3.5,-4.1,-1.0,7.3,12.4*,-4.5,-0.7
CSc1nnc(-c2nnc(SC)n2-c2ccccc2)n1-c1ccccc1,-3.8,0.4,3.0,-0.6,3.6,5.3,x,x
Cc1ccc(CCNC(=O)CS(=O)Cc2nc(-c3ccccc3Cl)oc2C)cc1 (centres undefined),-4.0,0.6,18.2,2.9,-2.6,9.7*,-5.7,-4.2
CCCC(=O)Nc1ccc(N2CCN(C(=O)c3cc4ccccc4o3)CC2)cc1,2.6,2.2,2.5,2.1,1.7,11.3*,-6.0,-0.8
SMILES,Tn7 DDE FP,DDE Tn6 FP inh,ADAM10 inh,ADAM17 inh,PLCb3 inh,PLC-gamma1 inh,PLCg1 ctr,PLCb3 confirm
O=C(CSc1nnc(-c2ccc(O)cc2)n1Cc1ccco1)c1cccs1,6.0,6.2,3.4,-0.6,1.3,-0.9,x,x
C/C=C/C(=O)OCC(=O)Nc1ccccc1Br,-8.5,-8.1,13.8,4.5,-0.2,9.6*,-6.4,-1.0
O=C(CSc1nnc(-c2cccnc2)n1Cc1ccco1)Nc1cc(Cl)ccc1F,-1.6,-3.8,4.1,3.0,-3.0,-0.6,x,x
COc1ccc(CNCC#Cc2cccnc2)c(OC)c1,3.0,-2.0,-0.3,1.2,-3.5,-4.5,x,x
Cn1[nH]c(=O)c2ccccc2c1=O,-3.5,-1.4,-12.4,-6.6,-12.9,-10.9,x,x
COC(=O)Cn1cnc2sc(C)c(S(=O)(=O)N3CCN(c4ccccc4OC)CC3)c2c1=O,4.2,-7.0,7.9,7.4,10.1,10.2*,-1.5,-3.2
Cc1noc(C)c1NC(=O)NC(c1ccccc1)c1ccccc1,-1.0,4.8,9.5,-3.5,-6.1,10.3*,6.4,1.5
Cc1ccc(-c2nc(C3CCCN(S(=O)(=O)c4cccs4)C3)no2)cc1 (centres undefined),6.0,-0.1,2.0,-2.5,-4.1,0.9,x,x
CCOC(=O)CCCCCC(=O)Nc1ccc2c(c1)C(=O)N([C@H](C)CO)C[C@@H](C)[C@@H](CN(C)C(=O)CCC(F)(F)F)OCCCC[C@H](C)O2,-2.0,-6.2,-1.4,4.6,4.6,12.2*,-10.9,-3.0
COc1ccc2c(c1)[C@H]1[C@H](CO2)[C@H](c2ccccc2)[C@]2(C)C(=O)Nc3ccccc3C(=O)N12,6.3,-3.0,14.8,5.7,1.2,-4.1,x,x
O=C(N/C(=C/c1ccccc1)C(=O)N1CCCCC1)c1ccccc1,4.3,3.9,-11.5,-1.0,-6.5,0.4,x,x
CC(C)C(=O)N1CC[C@H]2[C@H](CCCN2Cc2cc(F)cc(F)c2)C1,2.2,-6.3,-2.9,-1.0,2.9,-2.6,x,x
CCN(CC)C(=O)c1[nH]cnc1C(=O)N[C@H](C)c1ccccc1,1.7,10.4,-0.8,4.5,13.8*,8.4,-0.2,-1.5
c1ccc2cc3[nH]c(CNc4nc(N5CCOCC5)nc5c4ncn5-c4ccsc4)nc3cc2c1,-1.5,-3.8,9.4,6.0,-23.9,-16.7,x,x
O=C(NC1CCCCN(Cc2ccc(Cl)cc2)C1=O)c1ccc(-c2ccccc2)cc1 (centres undefined),-8.9,8.9,15.7,3.4,0.9,0.9,x,x
Cc1nn(-c2ccccc2)c(OC(=O)c2cccs2)c1S(=O)(=O)c1ccccc1,-5.5,7.0,-1.3,-1.1,5.7,14.0*,-1.3,1.4
